# Measurements reported in ChEMBL document CHEMBL5149984, “Discovery of HN37 as a Potent and Chemically Stable Antiepileptic Drug Candidate” (J Med Chem, 2021).
# How the values were obtained:
# [1] = target: Potassium voltage-gated channel subfamily KQT member 2 (Rattus norvegicus) (UniProt O88943); test: Agonist activity at rat Kv7.2 channel expressed in CHO cells assessed as shift of half voltage of maximal activation at 10 uM by whole cell patch clamp based electrophysiological method; conditions: filed as agonist
# How it was run: (§1)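 Rat KCNQ2 cotransfected with EGFP plasmid by Lipofectamine 3000 into CHO cells (DMEM/F12, 10% FBS; split 24 h before transfection). Whole-cell recording at room temperature. Pipette: 145 mM KCl, 1 mM MgCl2, 5 mM EGTA, 10 mM HEPES, 5 mM MgATP, pH 7.3. Bath, constantly perfused: 140 mM NaCl, 5 mM KCl, 2 mM CaCl2, 1.5 mM MgCl2, 10 mM glucose, 10 mM HEPES, pH 7.4. Signals filtered at 1 kHz. Compound at 10 μM. I/I0 is outward current amplitude with over without compound. ΔV1/2 is the shift in V1/2 from Boltzmann fits of activation curves. Mean ± SEM.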
# [2] = target: Potassium voltage-gated channel subfamily KQT member 2 (Rattus norvegicus) (UniProt O88943); test: Agonist activity at rat Kv7.2 channel expressed in CHO cells assessed as amplitude change of outward current at 10 uM by whole cell patch clamp based electrophysiological method; conditions: filed as agonist; how it was run: as §1
# [3] = Neurotoxicity in po dosed Kunming mouse assessed as motor impairment after 1 hr by rotarod test; format: toxicity, organism-based; conditions: in vivo, po, 1 h
# How it was run: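 Male KM mice dosed intragastrically with compound freshly suspended in 0.5% CMC-Na. Rotarod performance scored 1 h after dosing as the fraction of animals showing motor impairment. Fisher's exact test versus vehicle; TD50 from nonlinear dose−response fit.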
# [4] = species on record: Mus musculus; test: Anticonvulsant activity in Kunming mouse assessed as reduction in MES-induced seizure after 1 hr; format: functional
# How it was run: (§2)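 MES test in male KM mice. Compounds freshly suspended in 0.5% CMC-Na and given by gavage at 20 mL/kg; 160 V stimulus through ear clips. Protection scored as absence of hindlimb tonic extension; time course at 0.25, 0.5, 1 and 2 h, otherwise tested at 1 h. ED50 from dose−response by nonlinear regression; Fisher's exact test versus vehicle.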
# [5] = species on record: Mus musculus; test: Anticonvulsant activity in Kunming mouse assessed as reduction in Sc-PTZ induced seizure after 1 hr; format: functional
# How it was run: (§3)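 sc-PTZ test in male KM mice. Compound suspended in 0.5% CMC-Na and given orally 1 h before PTZ (freshly dissolved in normal saline, 100 mg/kg). Protection against clonic seizures scored; ED50 by nonlinear regression.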
# [6] = species on record: Mus musculus; test: Anticonvulsant activity in C57BL/6 mouse 6 Hz seizure model at 32 mA measured after 1 hr; format: functional
# [7] = species on record: Mus musculus; test: Anticonvulsant activity in C57BL/6 mouse 6 Hz seizure model at 44 mA measured after 1 hr; format: functional
# [8] = tested on: Mus musculus; test: Anticonvulsant activity in MES induced Kunming mouse model of seizure at 30 mg/kg, po after 1 hr; format: functional; how it was run: as §2
# [9] = tested on: Mus musculus; test: Anticonvulsant activity in pentylenetetrazol induced Kunming mouse model of seizure at 30 mg/kg, po after 1 hr; format: functional; how it was run: as §3
# Sequence of Potassium voltage-gated channel subfamily KQT member 2 (Rattus norvegicus) (O88943 whole entry, the tested form may be a part): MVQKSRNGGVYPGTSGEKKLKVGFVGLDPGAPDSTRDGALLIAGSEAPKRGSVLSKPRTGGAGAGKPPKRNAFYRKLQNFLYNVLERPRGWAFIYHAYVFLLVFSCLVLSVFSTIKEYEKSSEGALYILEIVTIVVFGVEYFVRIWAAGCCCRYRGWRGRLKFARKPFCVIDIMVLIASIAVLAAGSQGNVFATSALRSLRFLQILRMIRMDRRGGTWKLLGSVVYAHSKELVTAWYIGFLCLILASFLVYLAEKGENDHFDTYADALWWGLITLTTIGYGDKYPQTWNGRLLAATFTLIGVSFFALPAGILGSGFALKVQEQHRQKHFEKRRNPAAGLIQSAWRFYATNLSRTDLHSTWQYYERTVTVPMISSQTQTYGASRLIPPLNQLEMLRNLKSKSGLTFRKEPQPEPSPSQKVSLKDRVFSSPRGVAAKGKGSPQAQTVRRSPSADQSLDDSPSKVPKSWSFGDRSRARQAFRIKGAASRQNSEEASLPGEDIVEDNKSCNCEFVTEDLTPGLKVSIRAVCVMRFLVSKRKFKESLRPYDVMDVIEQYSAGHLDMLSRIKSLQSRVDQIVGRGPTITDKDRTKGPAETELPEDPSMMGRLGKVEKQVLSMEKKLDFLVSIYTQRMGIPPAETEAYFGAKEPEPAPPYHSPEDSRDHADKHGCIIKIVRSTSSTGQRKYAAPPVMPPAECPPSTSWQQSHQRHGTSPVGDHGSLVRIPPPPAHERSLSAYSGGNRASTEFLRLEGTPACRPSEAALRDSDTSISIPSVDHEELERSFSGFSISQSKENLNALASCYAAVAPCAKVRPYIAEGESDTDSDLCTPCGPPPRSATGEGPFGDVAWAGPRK
smiles,measurement,setting,value
C#CCN(Cc1ccccc1F)c1ccc(NC(=O)OC)cc1,Activity,[1],-7.6 mV
same,Activity,[2],2.31
C#CCN(Cc1ccc(F)cc1)c1ccc(NC(=O)OC)cc1Cl,Activity,[1],-2.06 mV
same,Activity,[2],1.19
C#CCN(Cc1ccc(F)cc1)c1ccc(NC(=O)OCC=C)cc1,Activity,[1],-14.5 mV
same,Activity,[2],1.01
C#CCN(Cc1ccc(F)cc1)c1ccc(NC(=O)OCC(C)C)cc1,Activity,[1],-14.3 mV
same,Activity,[2],1.23
C#CCN(Cc1ccc(F)cc1)c1ccc(NC(=O)OCc2ccccc2)cc1,Activity,[1],-11.5 mV
same,Activity,[2],2.09
C#CCN(Cc1ccc(F)cc1)c1ccc(NC(=O)OC)c(Cl)c1,Activity,[1],-7.06 mV
same,Activity,[2],1.09
C#CCN(Cc1ccc(F)cc1)c1ccc(NC(=O)OC)c(F)c1,Activity,[1],-22 mV
same,Activity,[2],2.09
C#CCN(Cc1ccc(F)cc1)c1cccc(NC(=O)OC)c1,Activity,[1],3.6 mV
same,Activity,[2],1.65
C#CCN(Cc1ccccc1Cl)c1ccc(NC(=O)OC)cc1,Activity,[1],-16.5 mV
same,Activity,[2],2.29
C#CCN(Cc1cccc(F)c1)c1ccc(NC(=O)OC)cc1,Activity,[1],-21.1 mV
same,Activity,[2],2.33
C#CCN(Cc1ccc(F)cc1)c1ccc(NC(=O)OC)c(C#N)c1,Activity,[1],-5.1 mV
same,Activity,[2],0.52
C#CCN(Cc1ccc(F)cc1)c1ccc(NC(=O)OCC)c(N)c1,Activity,[1],-47.9 mV
same,Activity,[2],1.53
C#CCN(Cc1ccc(F)cc1)c1ccc(NC(=O)OC(C)(C)C)cc1,Activity,[1],-19.4 mV
same,Activity,[2],1.05
C#CCN(Cc1ccc(F)cc1)c1ccc(NC(=O)OC)cc1F,Activity,[1],-9.06 mV
same,Activity,[2],1.39
C#CCN(Cc1ccc(F)cc1)c1ccc(NC(=O)OCC2COC(C)(C)O2)cc1 (stereo not drawn),Activity,[1],-3.95 mV
same,Activity,[2],2.11
C#CCN(Cc1ccc(F)cc1)c1ccccc1NC(=O)OC,Activity,[2],0.95
C#CCN(Cc1ccc(F)cc1)c1ccc(NC(=O)OCC)cc1,Activity,[1],-7.26 mV
same,Activity,[2],1.99
C#CCN(Cc1ccc(F)cc1)c1ccc(NC(=O)OC)c(C)c1,Activity,[1],-23.3 mV
same,Activity,[2],4.8
CC[C@H](C(N)=O)N1CCCC1=O [LEVITIRACETAM],Activity,[3],> 500 mg/kg
same,ED50,[4],> 500 mg/kg
same,ED50,[5],> 500 mg/kg
same,ED50,[6],41.5 mg/kg
same,ED50,[7],376 mg/kg
C#CCN(Cc1ccc(F)cc1)c1ccc(NC(=O)OC)c(OC(F)(F)F)c1,Activity,[1],-13.2 mV
same,Activity,[2],1.24
C#CCN(Cc1ccc(F)cc1)c1ccc(NC(=O)OC)c(C(F)(F)F)c1,Activity,[1],-10.4 mV
same,Activity,[2],1.42
C#CCN(Cc1ccc(F)cc1)c1ccc(NC(C)=O)cc1,Activity,[1],-6.09 mV
same,Activity,[2],1.8
C#CCN(Cc1ccc(F)cc1)c1c(C)cc(NC(=O)OC)cc1C,Activity,[1],13.5 mV
same,Activity,[2],0.72
C#CCN(Cc1ccc(F)cc1)c1ccc(NC(=O)OC)cc1,Activity,[1],-24.2 mV
same,Activity,[2],3.27
same,Activity,[8],50%
same,Activity,[9],60%
C#CCN(Cc1ccc(C)cc1)c1ccc(NC(=O)OC)cc1,Activity,[1],-5.77 mV
same,Activity,[2],1.05
C#CCN(Cc1ccc(F)cc1)c1ccc(NC(=O)OC)cc1C,Activity,[1],-3.42 mV
same,Activity,[2],1.4
C#CCN(Cc1ccc(Br)cc1)c1ccc(NC(=O)OC)cc1,Activity,[1],-25.1 mV
same,Activity,[2],3.75
C#CCN(Cc1ccc(F)c(F)c1)c1ccc(NC(=O)OC)cc1,Activity,[1],-14.9 mV
same,Activity,[2],2.52
C#CCN(Cc1cccc(OC)c1)c1ccc(NC(=O)OC)cc1,Activity,[1],-12.5 mV
same,Activity,[2],2.72
CC1(C)O[C@@H]2[C@@H](CO[C@@]3(COS(N)(=O)=O)OC(C)(C)O[C@@H]23)O1 [TOPIRAMATE],Activity,[3],379.2 mg/kg
same,ED50,[4],35.5 mg/kg
same,ED50,[5],> 200 mg/kg
same,ED50,[6],> 500 mg/kg
same,ED50,[7],> 500 mg/kg
C#CCN(Cc1ccc(F)cc1)c1ccc(NC(=O)OC)cc1C#N,Activity,[1],-9.62 mV
same,Activity,[2],1.94
C#CCN(Cc1ccc(F)c(C(F)(F)F)c1)c1ccc(NC(=O)OC)cc1,Activity,[1],-15.6 mV
same,Activity,[2],1.33
C#CCN(Cc1ccc(F)cc1)c1ccc(F)c(NC(=O)OC)c1,Activity,[1],-18.7 mV
same,Activity,[2],2.75
